Published values gathered from unrelated publications.
Target: Protein kinase C epsilon type (PRKCE, Homo sapiens, UniProt Q02156)
One construct used (Q02156 1-737): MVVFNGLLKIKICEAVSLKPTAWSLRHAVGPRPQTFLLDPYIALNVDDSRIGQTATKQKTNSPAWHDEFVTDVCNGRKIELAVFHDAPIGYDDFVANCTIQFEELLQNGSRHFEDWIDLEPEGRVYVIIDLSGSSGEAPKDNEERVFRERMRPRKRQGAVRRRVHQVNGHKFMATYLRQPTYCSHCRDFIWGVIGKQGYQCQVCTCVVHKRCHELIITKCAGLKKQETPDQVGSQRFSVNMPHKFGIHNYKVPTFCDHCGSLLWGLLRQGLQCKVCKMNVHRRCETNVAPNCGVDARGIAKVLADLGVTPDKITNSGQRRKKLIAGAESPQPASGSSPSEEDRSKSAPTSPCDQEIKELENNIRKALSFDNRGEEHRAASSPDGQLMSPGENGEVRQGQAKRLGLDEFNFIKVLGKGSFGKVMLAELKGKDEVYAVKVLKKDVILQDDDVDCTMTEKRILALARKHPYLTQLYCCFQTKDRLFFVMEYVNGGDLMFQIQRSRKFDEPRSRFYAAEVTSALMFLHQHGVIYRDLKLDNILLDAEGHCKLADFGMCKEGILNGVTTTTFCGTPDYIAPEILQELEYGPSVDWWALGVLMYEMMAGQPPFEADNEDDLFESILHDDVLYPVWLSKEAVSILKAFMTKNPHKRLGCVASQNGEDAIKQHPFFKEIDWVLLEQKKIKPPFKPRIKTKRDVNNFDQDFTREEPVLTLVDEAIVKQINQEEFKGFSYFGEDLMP

SMILES | assay | conditions | measurement | result
Nc1cnc(N2CCc3cc(S(=O)(=O)Nc4c(F)cc(Cl)cc4F)cc(N4CCCC4=O)c32)nc1 | cell-free assay, competition with immobilised ligand | 1 µM | remaining binding | 100%
O=C(Nc1cnn(-c2csc(C(=O)NC3COC3)c2)c1)Nc1c(F)cccc1Cl | enzyme activity, inhibitor | 5 µM | remaining activity | 94.2%
COc1cc2ncnc(Nc3ccc(Oc4ccccc4)cc3C)c2cc1OC | enzyme activity, inhibitor | 1 µM | inhibition | 0%
CCN(CC)c1ccc(C2=NNC(=O)CC2C)cc1[N+](=O)[O-] (stereo not shown) | enzyme activity, inhibitor | 10 µM | remaining activity | 95%
Cc1ccc(C(=O)Nc2ccc(CN3CCN(C)CC3)c(C(F)(F)F)c2)cc1C#Cc1cnc2cccnn12 | enzyme activity | 23.5 nM | remaining activity | 77%
O=C(CSc1nc2nccnc2c(=O)n1CCc1ccccc1)Nc1nccs1 | enzyme activity, inhibitor | 10 µM | inhibition | -23%
CC(C)c1ccc(NC(=O)c2cccs2)c(-c2nc3ccccc3[nH]c2=O)c1 | enzyme activity, inhibitor | 1 µM | activity vs control | 109%
CN1CC(Oc2cnc(C#N)cc2-c2ccn3nc(NC(=O)C4CC4)cc3c2)C1 | enzyme activity, inhibitor | 1 µM | inhibition | 6%
Cc1cnc(NC2CCOCC2)nc1-n1cnc(C(=O)NC(CN)c2cc(F)cc(Cl)c2)c1 (stereo not shown) | enzyme activity, inhibitor, radiometric | 1 µM | remaining activity | 91%
Cc1ccc(NC(=O)c2ccc(C)c(C(F)(F)F)c2)cc1C#Cc1nn(C2CCC(O)CC2)c2ncnc(N)c12 (stereo not shown) | cell-free assay | 10 µM | remaining signal | 117%
CN([C@@H]1CCc2c(CC(=O)O)c3cc(S(C)(=O)=O)ccc3n2C1)S(=O)(=O)c1ccc(F)cc1 | cell-free assay, competition with immobilised ligand | 1 µM | remaining binding | 87%
N#CCCc1ccc2c(c1)-c1[nH]c3ccc([N+](=O)[O-])cc3c1CC(=O)N2 | cell-free assay | 0.5 µM | remaining signal | 95.4%
O=C(O)c1cc(-c2ccc(C3CCNCC3)cc2)c2ccc(-c3ccc(C(F)(F)F)cc3)cc2c1 | cell-free assay, competition with immobilised ligand | 1 µM | remaining binding | 100%
CNC(=O)c1cc(Oc2ccc(NC(=O)Nc3ccc(Cl)c(C(F)(F)F)c3)cc2)ccn1 | cell-free assay | 0.5 µM | remaining signal | 96.4%
CCN(CC)CCNC(=O)c1c(C)[nH]c(/C=C2\C(=O)Nc3ccc(F)cc32)c1C | enzyme activity, inhibitor | 10 µM | inhibition | 21%
O=C(Nc1cccnn1)N1CCC(=Cc2cccc(Oc3ccc(C(F)(F)F)cn3)c2)CC1 | cell-free assay, competition with immobilised ligand | 1 µM | remaining binding | 82%
CC(C)(O)[C@H]1CC[C@H](Nc2ccc3ncc(-c4cccc(C(F)(F)F)c4)n3n2)CC1 | enzyme activity, inhibitor | 1 µM | remaining activity | 60.1%
CN(C)CC#Cc1ccc(OCCCc2sc(N3CCc4cccc(C(=O)Nc5nc6ccccc6s5)c4C3)nc2C(=O)O)c(F)c1 | cell-free assay, competition with immobilised ligand | 1 µM | remaining binding | 100%
Nc1nc(Nc2ccc(S(N)(=O)=O)cc2)nn1C(=O)c1c(F)cccc1F | cell-free assay | 0.5 µM | remaining signal | 97.2%
CCOC(=O)c1cc2cc(-c3cc(C(=O)NCc4ccc(C(=O)O)cc4)nn3C)ccc2[nH]1 | cell-free assay, competition with immobilised ligand | 0.1 µM | remaining binding | 90%
Nc1ncnc2occ(-c3ccc(NC(=O)Nc4cc(C(F)(F)F)ccc4F)cc3)c12 | cell-free assay | 20 µM | remaining signal | 50%
CNCc1ccccc1-c1csc([C@H](C)Nc2nc(C)nc3cc(OC)c(OC)cc23)c1 | cell-free assay, competition with immobilised ligand | 1 µM | remaining binding | 78%
CC/C(=N\NC(=O)NCc1cccc(O)c1)c1ccc(O)c(C)c1O | enzyme activity, inhibitor | 0.1 µM | inhibition | 19.6%
CC(C)(C)c1nc(-c2cccc(NS(=O)(=O)c3c(F)cccc3F)c2F)c(-c2ccnc(N)n2)s1 | enzyme activity, inhibitor, radiometric | 1 µM | remaining activity | 132%
Cn1cncc1C1=CN(c2ncnc3[nH]cnc23)CCS1 | enzyme activity, inhibitor, radiometric | 2 µM | inhibition | 92.7%
